Assay outcomes: PubChem, Broad Institute
FGF22 binding – shifts melting point of recombinant human FGF22. Q9HCT0. recombinant FGF22 thermal shift, SYPRO orange fluorescence; percent of sucrose octasulfate shift, DMSO zero. activity (Tm shift, normalised), % at 9.99 µM. hit rate 1.5% among 340,000. AID 651658;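 active = mean Tm shift, scaled 0 neutral to 100 positive control, at about 1.3% or above, every replicate too, limit read from the data; inconclusive = no clear call, values can overlap the other calls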
Target sequence (Q9HCT0 whole entry, looked up): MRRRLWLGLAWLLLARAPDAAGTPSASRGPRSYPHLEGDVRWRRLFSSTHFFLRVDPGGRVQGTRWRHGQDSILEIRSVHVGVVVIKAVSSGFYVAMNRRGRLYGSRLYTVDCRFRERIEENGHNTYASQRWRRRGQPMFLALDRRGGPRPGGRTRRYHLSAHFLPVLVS
HIV Env fusion – inhibitors of HIV Env-mediated cell fusion. hit rate 1.1% among 360,000. inhibition, % at 12.3 µM. HeLa-JRFL Env/CEM21 cell fusion, luciferase;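 active = mean replicate inhibition score of at least 50 and every replicate individually at or above 50; inconclusive = only one of the two criteria met; inactive = mean below 50 and not all replicates reaching 50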;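 note: 0% = plate neutral controls and 100% = maraviroc near 300 nM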
E-sel inducer – induces E-selectin expression in human endothelial cells; AID 686992; P16581; activation, % at 7.58 µM; hit rate 0.37% among 260,000; HUVEC E-selectin immunofluorescence imaging; normalized: neutral wells 0, TNF-alpha wells 100;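 active = mean E-selectin-positive cell signal at least 10% of the positive control, reached in at least 60% of replicates, without over 20% cell loss; inconclusive = no rule given, readout overlaps actives, possibly toxicity-flagged; inactive = the rest, including those meeting only one limit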
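assay system = HUVEC, human umbilical vein endothelial cells | input = 3,000 HUVEC seeded per well | medium = EGM-2 growth medium on 0.1% gelatin-coated wells | dosing = one compound dose added by pin transfer | signal = immunofluorescence imaging | read-out basis = % PE-positive cells | control set = TNF-alpha, DMSO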
CFTR F508del cor – CFTR F508del correction in bronchial cells; hit rate 0.36% among 350,000; CFBE cells, YFP halide quenching; stimulated with forskolin plus potentiator P3; % fluorescence drop versus neutral controls; activity (quench increase), % at 7.58 µM; AID 720511;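 active = mean added fluorescence quench of at least 8% versus neutral control, with both replicates also reaching 8%; inconclusive = only one of the mean or replicate conditions met; inactive = mean below 8% and not both replicates reaching 8%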;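 note: cells transiently co-express mutant CFTR-F508del with the halide-sensitive YFP; corrector assay measuring rescue of mutant channel to the surface after 24 h compound exposure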
S100A4 inh HTS – inhibitors of human S100A4 binding to myosin IIA peptide. AID 652163. S100A4/TAMRA-MyoIIA peptide fluorescence polarization. P26447. hit rate 0.14% among 360,000. inhibition, % at 10.7 µM;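 active = mean inhibition of at least 70% across replicates, with every replicate also reaching that level; inconclusive = mean inhibition reaches 70% but some replicates fall short; inactive = mean inhibition below 70%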
Target sequence (P26447 whole entry, looked up): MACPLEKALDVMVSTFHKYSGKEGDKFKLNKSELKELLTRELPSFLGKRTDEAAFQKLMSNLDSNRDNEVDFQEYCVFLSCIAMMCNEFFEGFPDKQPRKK
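System – human S100A4 monomer protein, biochemical binding assay · Buffer or medium – Calcium-containing HEPES buffer, pH 7.2 · Timing – 5 min between mix addition and reading · Also added – TAMRA-labelled myosin IIA heavy-chain peptide probe, 5 nM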
Numbers without * were called inactive; ? = inconclusive; · = not tested or not shown; [ ] = remark or other dose. Most compounds without a hit are left out; they make up all but 2.7% or so of the library.

SMILES	FGF22 binding	HIV Env fusion	E-sel inducer	CFTR F508del cor	S100A4 inh HTS
C[C@@H]1CCCCO[C@H](CN(C)Cc2ccc3c(c2)OCO3)[C@@H](C)CN([C@@H](C)CO)C(=O)c2cc(NC(=O)Nc3ccc(C(F)(F)F)cc3)ccc2O1	-1	?	·	-6	4
CC1(C)Cc2c(sc(NC(=O)C3CC(Cl)=CCC3C(=O)O)c2C#N)CO1 (configuration not stated)	43*	0	-1	-3	0
CCc1n[nH]c(=S)n1/N=C/C(C)=C\c1ccccc1	0	56*	·	-1	-6
CC(/C=N/n1c(-c2ccccn2)n[nH]c1=S)=C\c1ccccc1	0	-8	·	-2	21
CC(C)CC(=O)Nc1cccc(C(C)O)c1 (configuration not stated)	43*	-4	2	-1	4
CN1c2ccc(-c3ccccc3)cc2[C@@H]2[C@@H](CCN2C(=O)c2cccc(F)c2)[C@@H]1CO	-1	·	0	-1	130*
C[C@H]1CN([C@@H](C)CO)S(=O)(=O)c2ccc(C#Cc3cccc(F)c3)cc2O[C@H]1CN(C)C(=O)NC1CCCCC1	0	15[16.7 µM]	6	12*	6
CNC[C@H]1Oc2cc(C#Cc3ccc(OC)cc3)ccc2S(=O)(=O)N([C@@H](C)CO)C[C@@H]1C	0	8[16.7 µM]	-2	-2	55
C[C@H](CO)N1C[C@H](C)[C@@H](CN(C)Cc2ccc(C(F)(F)F)cc2)OCCCC[C@H](C)Oc2ccc(NC(=O)Nc3ccc4c(c3)OCO4)cc2C1=O	0	71*[16.7 µM]	0	1	-3
Cc1noc(C)c1S(=O)(=O)Nc1ccc2c(c1)C(=O)N([C@H](C)CO)C[C@@H](C)[C@@H](CN(C)Cc1ccc(C(=O)O)cc1)OCCCC[C@H](C)O2	1.3*	-50[16.7 µM]	0	0	6
CC(=O)c1cc(NC(=O)c2cccc(C(F)(F)F)c2)c(=O)oc1C	0	-24	·	11*	-2
COCC(=O)N[C@@H]1CC[C@H](CC(=O)N2CCCCC2)O[C@@H]1CO	0	0[16.7 µM]	0	2	-3
COc1cccc(/C=N/Nc2ccc(S(=O)(=O)O)cc2)c1O	·	24	·	·	·
COc1ccc(-c2cc(=O)oc3c(C)c(O)ccc23)cc1	0	72*	·	6	2
O=c1nccc(N/N=C/c2ccccc2O)[nH]1	0	18	-2	1	3
COc1cccc(/C=N/Nc2ccnc(=O)[nH]2)c1O	0	65*	1	3	-5
CC(=O)Nc1ccc2cc3ccc(NC(C)=O)cc3nc2c1	1	-61	0	10.0*	-1
CN1c2ccc(C3=CCCCC3)cc2[C@H]2[C@H](CCN2C(=O)C2CC2)[C@@H]1CO	·	98*[16.7 µM]	·	-5	14
CO[C@H](CN(C)S(=O)(=O)c1ccc(F)cc1)[C@H](C)CN(C(=O)Nc1ccccc1F)[C@@H](C)CO	0	-10[16.7 µM]	0	-1	31
C[C@H]1CN([C@@H](C)CO)S(=O)(=O)c2ccc(C#Cc3ccc(F)cc3)cc2O[C@@H]1CN(C)C(=O)NC1CCCCC1	0	11[16.7 µM]	-3	7	8
O=C(C1CCCC1)N1CC[C@@H]2[C@H](CO)Nc3ccc(C4=CCCCC4)cc3[C@@H]21	·	45[16.7 µM]	50*	1	0
Cc1ccnc(NC(=O)c2ccc(Cl)c(NC(=O)C(C)Oc3ccccc3)c2)c1 (configuration not stated)	43*	7	·	-5	2
Cc1cc(C)n(-c2nc3ccccc3n3c(C)nnc23)n1	0	-11	1	0	5
O=C(NCCc1ccccc1)C1CCN(S(=O)(=O)N2CCOCC2)CC1	44*	5	·	-3	5
CN1c2ccc(C3=CCCCC3)cc2[C@@H]2[C@@H](CCN2C(=O)C2CC2)[C@@H]1CO	·	·	0	2	2
SMILES	FGF22 binding	HIV Env fusion	E-sel inducer	CFTR F508del cor	S100A4 inh HTS
CC(C)(C)OC(=O)N1CCC(NC(=O)c2[nH]cnc2C(=O)Nc2ccc(Br)cc2F)CC1	0	16	4	-1	-1
COc1ccc2c3c([nH]c2c1)[C@@H](CO)N(C(=O)c1ccncc1)CC31CN(C(=O)CC2CC2)C1	·	·	0	-1	·
C[C@H]1CCCCO[C@@H](CN(C)Cc2ccc(C(F)(F)F)cc2)[C@@H](C)CN([C@@H](C)CO)C(=O)c2cc(NC(=O)Nc3ccc4c(c3)OCO4)ccc2O1	-1	86*[16.7 µM]	0	5	4
C[C@H]1CCCCO[C@H](CN(C)Cc2ccc(C(F)(F)F)cc2)[C@@H](C)CN([C@@H](C)CO)C(=O)c2cc(NC(=O)Nc3ccc4c(c3)OCO4)ccc2O1	-1	60*[16.7 µM]	0	4	153*
COc1ccc(NC(=O)C(CC(=O)O)Cc2ccc(C)cc2)cc1 (configuration not stated)	43*	-2	·	3	-1
CC(C)(C)OC(=O)N1CCC(NC(=O)c2[nH]cnc2C(=O)Nc2ccccc2F)CC1	43*	27	0	-2	5
C[C@H](CO)N1C[C@H](C)[C@@H](CN(C)S(C)(=O)=O)Oc2ncc(/C=C/c3ccccc3)cc2C1=O	0	24[16.7 µM]	1	0	-4
N#Cc1c(NC(=O)C2CC(Cl)=CCC2C(=O)O)sc2c1CCCC2 (configuration not stated)	0	5	·	-2	6
C[C@@H]1CCCCO[C@H](CN(C)Cc2ccc(C(F)(F)F)cc2)[C@H](C)CN([C@@H](C)CO)C(=O)c2cc(NC(=O)Nc3ccc4c(c3)OCO4)ccc2O1	0	26[16.7 µM]	0	0	-84
CN1c2ccc(C3=CCCCC3)cc2[C@@H]2[C@@H](CCN2C(=O)C2CC2)[C@H]1CO	·	-35[16.7 µM]	0	-1	118*
C[C@@H]1CCCCO[C@@H](CN(C)Cc2ccc(C(F)(F)F)cc2)[C@H](C)CN([C@H](C)CO)C(=O)c2cc(NC(=O)Nc3ccc4c(c3)OCO4)ccc2O1	0	65*[16.7 µM]	0	1	2
O=C1/C(=C\c2c(NCCOCCO)nc3ccccn3c2=O)SC(=S)N1Cc1ccco1	0	5	73*	2	6
C[C@H]1CN([C@@H](C)CO)S(=O)(=O)c2ccc(C#Cc3ccc(F)cc3)cc2O[C@H]1CN(C)C(=O)NC1CCCCC1	0	16[16.7 µM]	-2	10*	-4
O=C(Cc1ccccc1)N1CC(=O)N2[C@H](CO)[C@@H](c3ccc(-c4ccccc4)cc3)[C@@H]2C1	·	·	0	12*	24
CS(=O)(=O)N1CCC(C(=O)NCCc2ccccc2)CC1	·	·	·	·	-3
COP(=O)(OC)c1nc(-c2cccc3ccccc23)oc1NCCc1ccccc1	·	-11	1	-2	·
COC(=O)c1ccccc1-c1ccc(/C=N/NC(N)=O)o1	2.9*	28	1	0	-6
